Test results reported in ChEMBL document CHEMBL1135850, “P1 Phenethyl peptide boronic acid inhibitors of HCV NS3 protease” (Bioorg Med Chem Lett, 2002).
Peptide text beside a SMILES is read from it. * marks the point of attachment. X4 = CC1(C)[C@@H]2C[C@H]3OB([C@H](CCc4cccc(F)c4)N*)O[C@@]3(C)[C@H]1C2; X1 = CC1(C)[C@@H]2C[C@H]3OB([C@H](CCc4ccccc4F)N*)O[C@@]3(C)[C@H]1C2; X6 = CC1(C)[C@@H]2C[C@H]3OB([C@H](CCCc4ccccc4)N*)O[C@@]3(C)[C@H]1C2; X15 = CC1(C)[C@@H]2C[C@H]3OB([C@H](Cc4ccccc4)N*)O[C@@]3(C)[C@H]1C2; X12 = CC(C)CC[C@H](N*)B1O[C@@H]2C[C@@H]3C[C@@H](C3(C)C)[C@]2(C)O1; X9 = CC1(C)[C@@H]2C[C@H]3OB([C@@H](N*)c4ccccc4)O[C@@]3(C)[C@H]1C2; X11 = CCCCCC[C@H](N*)B1O[C@@H]2C[C@@H]3C[C@@H](C3(C)C)[C@]2(C)O1; X13 = CCCCC[C@H](N*)B1O[C@@H]2C[C@@H]3C[C@@H](C3(C)C)[C@]2(C)O1; X14 = CCCC[C@H](N*)B1O[C@@H]2C[C@@H]3C[C@@H](C3(C)C)[C@]2(C)O1

target: NS3 (Hepatitis C virus, UniProt A3EZJ3); test: Binding affinity against Hepatitis C virus NS3 protease; parameters: species or system Hepacivirus hominis
Outline: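 Continuous fluorescence assay with 4 nM NS3 protease plus NS4A cofactor peptide, in 50 mM Tris pH 7.0, 5 mM DTT, 50% glycerol, 2% CHAPS. Serially diluted inhibitors, given as boronic acid pinanediol esters, were preincubated with enzyme for 15 min. The reaction was started with the FRET ester substrate Ac-DED(EDANS)EEAbuψ[COO]ASK(DABCYL)-NH2 at ambient temperature and read at excitation 360 nm, emission 530 nm.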

Structure (SMILES)	Ki [nM]
CC(C)[C@H](NC(=O)[C@H](CCC(=O)O)NC(=O)[C@@H](N)CC(=O)O)C(=O)N[C@H](C(=O)N1CCC[C@H]1C(=O)N[C@H](B1O[C@@H]2C[C@@H]3C[C@@H](C3(C)C)[C@]2(C)O1)c1ccccc1)C(C)C (H-DEVVP-X9)	900
CC(C)[C@H](NC(=O)[C@H](CCC(=O)O)NC(=O)[C@@H](N)CC(=O)O)C(=O)N[C@H](C(=O)N1CCC[C@H]1C(=O)N[C@@H](CCc1ccc(C2CCCCC2)cc1)B1O[C@@H]2C[C@@H]3C[C@@H](C3(C)C)[C@]2(C)O1)C(C)C	3
CC(C)[C@H](NC(=O)[C@H](CCC(=O)O)NC(=O)[C@@H](N)CC(=O)O)C(=O)N[C@H](C(=O)N1CCC[C@H]1C(=O)N[C@@H](CCc1ccc(C(F)(F)F)cc1)B1O[C@@H]2C[C@@H]3C[C@@H](C3(C)C)[C@]2(C)O1)C(C)C	2
CC(C)[C@H](NC(=O)[C@H](CCC(=O)O)NC(=O)[C@@H](N)CC(=O)O)C(=O)N[C@H](C(=O)N1CCC[C@H]1C(=O)N[C@@H](CCc1ccc(Oc2ccccc2)cc1)B1O[C@@H]2C[C@@H]3C[C@@H](C3(C)C)[C@]2(C)O1)C(C)C	3
CCCCCC[C@H](NC(=O)[C@@H]1CCCN1C(=O)[C@@H](NC(=O)[C@@H](NC(=O)[C@H](CCC(=O)O)NC(=O)[C@@H](N)CC(=O)O)C(C)C)C(C)C)B1O[C@@H]2C[C@@H]3C[C@@H](C3(C)C)[C@]2(C)O1 (H-DEVVP-X11)	13
CC[C@H](NC(=O)[C@@H]1CCCN1C(=O)[C@@H](NC(=O)[C@@H](NC(=O)[C@H](CCC(=O)O)NC(=O)[C@@H](N)CC(=O)O)C(C)C)C(C)C)B1O[C@@H]2C[C@@H]3C[C@@H](C3(C)C)[C@]2(C)O1	8
CC(C)[C@H](NC(=O)[C@H](CCC(=O)O)NC(=O)[C@@H](N)CC(=O)O)C(=O)N[C@H](C(=O)N1CCC[C@H]1C(=O)N[C@@H](CCc1ccccc1F)B1O[C@@H]2C[C@@H]3C[C@@H](C3(C)C)[C@]2(C)O1)C(C)C (H-DEVVP-X1)	18
Cc1ccc(CC[C@H](NC(=O)[C@@H]2CCCN2C(=O)[C@@H](NC(=O)[C@@H](NC(=O)[C@H](CCC(=O)O)NC(=O)[C@@H](N)CC(=O)O)C(C)C)C(C)C)B2O[C@@H]3C[C@@H]4C[C@@H](C4(C)C)[C@]3(C)O2)cc1	17
CC(C)[C@H](NC(=O)[C@H](CCC(=O)O)NC(=O)[C@@H](N)CC(=O)O)C(=O)N[C@H](C(=O)N1CCC[C@H]1C(=O)N[C@@H](CCc1ccc(Cl)cc1)B1O[C@@H]2C[C@@H]3C[C@@H](C3(C)C)[C@]2(C)O1)C(C)C	2
Cc1cccc(CC[C@H](NC(=O)[C@@H]2CCCN2C(=O)[C@@H](NC(=O)[C@@H](NC(=O)[C@H](CCC(=O)O)NC(=O)[C@@H](N)CC(=O)O)C(C)C)C(C)C)B2O[C@@H]3C[C@@H]4C[C@@H](C4(C)C)[C@]3(C)O2)c1	34
CC(C)[C@H](NC(=O)[C@H](CCC(=O)O)NC(=O)[C@@H](N)CC(=O)O)C(=O)N[C@H](C(=O)N1CCC[C@H]1C(=O)N[C@@H](CCc1ccc(C(C)(C)C)cc1)B1O[C@@H]2C[C@@H]3C[C@@H](C3(C)C)[C@]2(C)O1)C(C)C	3
CC(C)[C@H](NC(=O)[C@H](CCC(=O)O)NC(=O)[C@@H](N)CC(=O)O)C(=O)N[C@H](C(=O)N1CCC[C@H]1C(=O)N[C@@H](CCc1cccc(F)c1)B1O[C@@H]2C[C@@H]3C[C@@H](C3(C)C)[C@]2(C)O1)C(C)C (H-DEVVP-X4)	9
CC(C)[C@H](NC(=O)[C@H](CCC(=O)O)NC(=O)[C@@H](N)CC(=O)O)C(=O)N[C@H](C(=O)N1CCC[C@H]1C(=O)N[C@@H](CCc1ccc(-c2ccccc2)cc1)B1O[C@@H]2C[C@@H]3C[C@@H](C3(C)C)[C@]2(C)O1)C(C)C	7
CC(C)[C@H](NC(=O)[C@H](CCC(=O)O)NC(=O)[C@@H](N)CC(=O)O)C(=O)N[C@H](C(=O)N1CCC[C@H]1C(=O)N[C@@H](CCc1ccccc1)B1O[C@@H]2C[C@@H]3C[C@@H](C3(C)C)[C@]2(C)O1)C(C)C	8
CC(C)[C@H](NC(=O)[C@H](CCC(=O)O)NC(=O)[C@@H](N)CC(=O)O)C(=O)N[C@H](C(=O)N1CCC[C@H]1C(=O)N[C@@H](CCc1ccc(F)cc1)B1O[C@@H]2C[C@@H]3C[C@@H](C3(C)C)[C@]2(C)O1)C(C)C	6
CC(C)CCC[C@H](NC(=O)[C@@H]1CCCN1C(=O)[C@@H](NC(=O)[C@@H](NC(=O)[C@H](CCC(=O)O)NC(=O)[C@@H](N)CC(=O)O)C(C)C)C(C)C)B1O[C@@H]2C[C@@H]3C[C@@H](C3(C)C)[C@]2(C)O1	7
COc1ccc(CC[C@H](NC(=O)[C@@H]2CCCN2C(=O)[C@@H](NC(=O)[C@@H](NC(=O)[C@H](CCC(=O)O)NC(=O)[C@@H](N)CC(=O)O)C(C)C)C(C)C)B2O[C@@H]3C[C@@H]4C[C@@H](C4(C)C)[C@]3(C)O2)cc1	3
CC(C)c1ccc(CC[C@H](NC(=O)[C@@H]2CCCN2C(=O)[C@@H](NC(=O)[C@@H](NC(=O)[C@H](CCC(=O)O)NC(=O)[C@@H](N)CC(=O)O)C(C)C)C(C)C)B2O[C@@H]3C[C@@H]4C[C@@H](C4(C)C)[C@]3(C)O2)cc1	5
CC(C)[C@H](NC(=O)[C@H](CCC(=O)O)NC(=O)[C@@H](N)CC(=O)O)C(=O)N[C@H](C(=O)N1CCC[C@H]1C(=O)N[C@@H](Cc1ccccc1)B1O[C@@H]2C[C@@H]3C[C@@H](C3(C)C)[C@]2(C)O1)C(C)C (H-DEVVP-X15)	500
CC(C)[C@H](NC(=O)[C@H](CCC(=O)O)NC(=O)[C@@H](N)CC(=O)O)C(=O)N[C@H](C(=O)N1CCC[C@H]1C(=O)N[C@@H](CCCCc1ccccc1)B1O[C@@H]2C[C@@H]3C[C@@H](C3(C)C)[C@]2(C)O1)C(C)C	10
CC(C)[C@H](NC(=O)[C@H](CCC(=O)O)NC(=O)[C@@H](N)CC(=O)O)C(=O)N[C@H](C(=O)N1CCC[C@H]1C(=O)N[C@@H](CCc1ccc(O)cc1)B1O[C@@H]2C[C@@H]3C[C@@H](C3(C)C)[C@]2(C)O1)C(C)C	8
CCCCC[C@H](NC(=O)[C@@H]1CCCN1C(=O)[C@@H](NC(=O)[C@@H](NC(=O)[C@H](CCC(=O)O)NC(=O)[C@@H](N)CC(=O)O)C(C)C)C(C)C)B1O[C@@H]2C[C@@H]3C[C@@H](C3(C)C)[C@]2(C)O1 (H-DEVVP-X13)	12
CC(C)[C@H](NC(=O)[C@H](CCC(=O)O)NC(=O)[C@@H](N)CC(=O)O)C(=O)N[C@H](C(=O)N1CCC[C@H]1C(=O)N[C@@H](CCc1ccc(Br)cc1)B1O[C@@H]2C[C@@H]3C[C@@H](C3(C)C)[C@]2(C)O1)C(C)C	4
CC(C)C[C@H](NC(=O)[C@@H]1CCCN1C(=O)[C@@H](NC(=O)[C@@H](NC(=O)[C@H](CCC(=O)O)NC(=O)[C@@H](N)CC(=O)O)C(C)C)C(C)C)B1O[C@@H]2C[C@@H]3C[C@@H](C3(C)C)[C@]2(C)O1	8
CCCC[C@H](NC(=O)[C@@H]1CCCN1C(=O)[C@@H](NC(=O)[C@@H](NC(=O)[C@H](CCC(=O)O)NC(=O)[C@@H](N)CC(=O)O)C(C)C)C(C)C)B1O[C@@H]2C[C@@H]3C[C@@H](C3(C)C)[C@]2(C)O1 (H-DEVVP-X14)	11
CC(C)[C@H](NC(=O)[C@H](CCC(=O)O)NC(=O)[C@@H](N)CC(=O)O)C(=O)N[C@H](C(=O)N1CCC[C@H]1C(=O)N[C@@H](CCCc1ccccc1)B1O[C@@H]2C[C@@H]3C[C@@H](C3(C)C)[C@]2(C)O1)C(C)C (H-DEVVP-X6)	200
CC(C)CC[C@H](NC(=O)[C@@H]1CCCN1C(=O)[C@@H](NC(=O)[C@@H](NC(=O)[C@H](CCC(=O)O)NC(=O)[C@@H](N)CC(=O)O)C(C)C)C(C)C)B1O[C@@H]2C[C@@H]3C[C@@H](C3(C)C)[C@]2(C)O1 (H-DEVVP-X12)	39
